Our source for the inhibition and Activity values is ChEMBL document CHEMBL1143023, “Chemical synthesis and biological activities of 16alpha-derivatives of 5alpha-androstane-3alpha,17beta-diol as antiandrogens” (2007).

Test [1] in a line: Inhibition of DHT-stimulated proliferation of androgen sensitive AR+ Shionogi cells at 1 uM. In kind it is functional. To be noted: Mus musculus.
Test [2] is described as follows: Inhibition of DHT-stimulated proliferation of androgen sensitive AR+ Shionogi cells at 0.1 uM. In kind it is functional. The settings on record: Mus musculus.
The nature of test [3]: Proliferative activity on androgen sensitive AR+ Shionogi cells at 0.1 uM relative to DHT. In kind it is functional, Mus musculus. In short, it runs like this: (§1)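 AR+ Shionogi cells were given test compound alone, without DHT, for 10 days. Growth was read as DNA content by a modified Fiszer-Szafarz method. Stimulation % = 100 × [DNA(compound) − DNA(control)]/[DNA(DHT) − DNA(control)], with 0.3 nM DHT set as 100%. One experiment in triplicate.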

The test system of test [4] is PC-3. Description: Reduction of non-androgen sensitive AR- PC3 cell growth at 0.3 uM. In kind it is functional, cell-based. In short, it runs like this: (§2)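 PC-3 human prostate carcinoma (AR−) cells from passage 28 were allowed to adhere for 24 h. Medium was then changed to MEM with 2% charcoal-stripped FBS containing compound from 1000-fold ethanol stocks; the vehicle control was 0.1% EtOH. Cells grew 9 days at 37 °C, 5% CO2, with medium changes every 2–3 days. DNA content was measured; triplicate wells.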

In test [5] the test system is PC-3. Put plainly: Reduction of non-androgen sensitive AR- PC3 cell growth at 1 uM. It is filed as functional, cell-based. In short, it runs like this: as §2
A short description of test [6]: Stimulation of androgen sensitive AR+ Shionogi cell proliferation at 1 uM. In kind it is functional, Mus musculus. In short, it runs like this:
as §1

Each structure is given as a SMILES string. Calls of active or inactive are those of the source. The rule behind the calls is not given here.

Take `C[C@]12CC[C@@H](O)C[C@@H]1CC[C@@H]1[C@@H]2CC[C@]2(C)[C@@H](O)[C@H](CCCO)C[C@@H]12`: the inhibition (in general, how much of the control response was suppressed) at 1 µM in test [1] was 35%. Further, the inhibition at 0.1 µM in test [2] was 16%. For the same compound, in test [3], the Activity stood at 0%.
Take `C[C@]12CC[C@@H](O)C[C@@H]1CC[C@@H]1[C@@H]2CC[C@]2(C)[C@@H](O)[C@H](CCCSC#N)C[C@@H]12`: in test [1], the inhibition at 1 µM came out at 50%. In test [2], 0.1 µM produced 2% inhibition. Besides, the Activity in test [3] was 5%.
`C[C@]12CC[C@@H](O)C[C@@H]1CC[C@@H]1[C@@H]2CC[C@]2(C)[C@@H](O)[C@H](CCCF)C[C@@H]12` had an inhibition at 1 µM in test [1] of 70%. The compound also displayed an inhibition at 0.1 µM in test [2] of 44%. Moreover, in test [3], the Activity is listed as 0%.
`CO[C@@H]1CC[C@@]2(C)[C@@H](CC[C@@H]3[C@@H]2CC[C@]2(C)[C@@H](O)[C@H](CCCI)C[C@@H]32)C1` showed an inhibition at 1 µM in test [1] of 46%. In addition, 0.1 µM produced 0% inhibition in test [2]. The Activity in test [3] worked out at 0%.
Turning to `C[C@]12CC[C@@H](O)C[C@@H]1CC[C@@H]1[C@@H]2CC[C@]2(C)[C@@H](O)[C@H](CCCN=[N+]=[N-])C[C@@H]12`, in test [1], 1 µM produced 89% inhibition. This compound gave an inhibition at 0.1 µM in test [2] of 58%. The Activity in test [3] amounted to 0%.
In the case of `C[C@]12CC[C@@H](O)C[C@@H]1CC[C@@H]1[C@@H]2CC[C@]2(C)[C@@H](O)[C@H](CCCCl)C[C@@H]12`, in test [1], 1 µM produced 94% inhibition. For the same compound, the outcome in test [4] and in test [5] was inactive. In addition, in test [2], testing at 0.1 µM gave an inhibition of 67%. This compound also came in with an Activity in test [3] of 0%.
`C[C@]12CC[C@@H](O)C[C@@H]1CC[C@@H]1[C@@H]2CC[C@]2(C)[C@@H](O)[C@H](CCCN)C[C@@H]12` showed an inhibition at 1 µM in test [1] of 0%. Moreover, the inhibition at 0.1 µM in test [2] stood at 0%. In test [3], the Activity came out at 1%.
`CC(C)(O)C(=O)Nc1ccc([N+](=O)[O-])c(C(F)(F)F)c1` [HYDROXYFLUTAMIDE] came in with an inhibition at 1 µM in test [1] of 100%. For the same compound, in test [2], the inhibition at 0.1 µM was 67%. The compound further came in with an Activity in test [3] of 0%.
The compound `C[C@]12CC[C@H]3[C@@H](CCC4CC(=O)CC[C@@]43C)[C@@H]1C[C@@H](CCCI)[C@@H]2O` (stereo partly specified) registered an inhibition at 1 µM in test [1] of 76%. This compound came in with an inhibition at 0.1 µM in test [2] of 41%. In test [3], this compound yielded an Activity of 22%.
In test [1], `C[C@]12CC[C@@H](O)C[C@@H]1CC[C@@H]1[C@@H]2CC[C@]2(C)[C@@H](O)[C@H](CCCI)C[C@@H]12` returned an inhibition at 1 µM of 90%. Moreover, the inhibition at 0.1 µM in test [2] is 36%. Also, in test [3], the Activity is given as 0%.
On the same counts, the results for `C[C@]12CCC(=O)C[C@@H]1CC[C@@H]1[C@@H]2CC[C@]2(C)[C@@H](O)[C@H](CCCSC#N)C[C@@H]12` are 45%, 0% and 21%.
The compound `C[C@]12CC[C@H]3[C@@H](CCC4CC(=O)CC[C@@]43C)[C@@H]1C[C@@H](CCCN=[N+]=[N-])[C@@H]2O` (stereo partly specified) registered an inhibition at 1 µM in test [1] of 58%. Besides, the inhibition at 0.1 µM in test [2] turned out to be 73%. This compound gave an Activity in test [3] of 33%.
Consider `C[C@]12CC[C@@H](O)C[C@@H]1CC[C@@H]1[C@@H]2CC[C@]2(C)[C@@H](O)[C@H](CCCBr)C[C@@H]12`, for which the inhibition at 1 µM in test [1] amounted to 80%. The compound also registered an inhibition at 0.1 µM in test [2] of 46%. In addition, the Activity in test [3] is given as 0%.
The compound `C[C@]12CCC(=O)C[C@@H]1CC[C@@H]1[C@@H]2CC[C@]2(C)[C@@H](O)[C@H](CCCOCc3ccc(Br)cc3)C[C@@H]12` gave an inhibition at 1 µM in test [1] of 0%. The compound also had an inhibition at 0.1 µM in test [2] of 0%. In test [3], this compound gave an Activity of 153%.
Compound `C[C@]12CC[C@@H](O)C[C@@H]1CC[C@@H]1[C@@H]2CC[C@]2(C)[C@@H](O)[C@H](CCCOCc3ccc(Br)cc3)C[C@@H]12` gave an inhibition at 1 µM in test [1] of 7%. 0.1 µM produced 0% inhibition in test [2]. The Activity in test [3] amounted to 163%.
Compound `C[C@]12CC[C@H]3[C@@H](CCC4CC(=O)CC[C@@]43C)[C@@H]1C[C@@H](CCCCl)[C@@H]2O` (stereo partly specified) registered an inhibition at 1 µM in test [1] of 42%. Besides, the outcome in test [4] and in test [5] was inactive. The Activity in test [6] is on record as 52%; in test [3], 36%. In test [2], this compound gave an inhibition at 0.1 µM of 44%.
Turning to `C[C@]12CC[C@H]3[C@@H](CCC4CC(=O)CC[C@@]43C)[C@@H]1C[C@@H](CCCO)[C@@H]2O` (stereo partly specified), in test [1], the inhibition at 1 µM amounted to 46%. Moreover, in test [2], the inhibition at 0.1 µM came to 54%. Also, the Activity in test [3] is 9%.
